Screens: PubChem BioAssay, several laboratories
Insulin prom inh: TRM-6 insulin promoter activity inhibition; TRM-6 cells (human fetal islet line), insulin promoter-eGFP reporter, imaging; reporter expression induced with tamoxifen; 130,000 compounds, 0.9% hits; inhibition, % at 2 µM;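 active = inhibition above the mean plus 3 SD, with well images judged a real hit on visual review, cut at about 60% in these data, passing the limit was not always enough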
Dynein cargo inh: dynein cargo transport inhibition; 3617.4 mouse cells, GR-EGFP nuclear translocation imaging; test concentration mostly 20 µM; stimulated with dexamethasone, 1 µM; stronger effect = lower value; z-score, hits read low; 220,000 compounds, 0.47% hits;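 active = plate z-score of nuclear minus cytoplasmic receptor signal below a set negative limit, without overly bright fluorescence or cell loss, cut at about -3.5 in these data, passing the limit was not always enough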;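 note: z-score of nuclear minus cytoplasmic ring GR-EGFP intensity difference per well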
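Buffer or medium: tet-free, stripped-serum medium; reagent: dexamethasone at 1.0 µM final, 30 min; incubation: 48 h induction, 1 h compound, 30 min dex at 37 °C; measured by: formaldehyde fixation, Hoechst nuclear stain, 10x automated fluorescence imaging; read-out: nuclear-to-cytoplasmic GR-EGFP distribution per well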
Autophagy HCS: alters autophagy in cells | calls only at 10 µM (by protocol) | MEF GFP-LC3 puncta imaging; test concentration mostly 10 µM | AID 463193 | 190,000 compounds, 0.98% hits;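 active = percentage of spot-positive cells more than 3 SD above its plate mean, without a fluorescence outlier flag or 80% toxicity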
Ins promoter up: MIN6 insulin promoter up-regulation; MIN6 insulin promoter-GFP reporter, high-content imaging; stronger effect = higher value; z-score at 5 µM; 190,000 compounds, 0.3% hits;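 active = z-score above 3 at 5 µM with at least 500 cells counted in the well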
Of the large screens only hits and unclear results are named; the others gave an inactive call. This is a sample that favours compounds with a hit; in the whole collection about 2% have one here.

N#CC1=C(N)N2C(=C(C#N)C1c1ccccc1)Sc1ccccc12 (stereo not drawn)	Autophagy HCS active (no result: Insulin prom inh, Ins promoter up)
Cn1c(=O)c2[nH]c(-c3ccccc3)c(O)c2n(C)c1=O	none
Cc1ccc(NC(=O)N(Cc2ccc3c(c2)OCO3)Cc2cc3cc4c(cc3[nH]c2=O)OCCO4)cc1	Autophagy HCS active
COc1cc(/C=N/NC(N)=O)ccc1OCC(=O)Nc1cc(C)c(C)cc1Br	Autophagy HCS active (no result: Insulin prom inh)
CC(C)(CC(=O)O)CC(=O)Nc1cc(-c2ccccc2)[nH]n1	none (no result: Insulin prom inh, Autophagy HCS, Ins promoter up)
Cc1ccc(C(=O)NCCn2c(N)c(C#N)c3nc4ccccc4nc32)cc1	Ins promoter up 4.1
Cc1cc(C)cc(C(=O)N2CC(=O)Nc3ccccc32)c1	Autophagy HCS active
Cc1ccc(S(=O)(=O)N(C)C)cc1NC(=O)COC(=O)c1ccc2c(c1)OCCO2	none (no result: Insulin prom inh)
CC1=C(C(=O)OCc2ccc(C)cc2)C(c2ccc(O)c([N+](=O)[O-])c2)NC(=O)N1 (stereo not drawn)	Insulin prom inh 89
COc1ccc(Br)c2oc(S)cc(=O)c12	Insulin prom inh 71.4
CCOc1ccc(C2C(C#N)=C(N)N3C(=C2C#N)Sc2ccccc23)cc1 (stereo not drawn)	none (no result: Insulin prom inh, Dynein cargo inh, Autophagy HCS)
COc1ccc2nc(N/C(N)=N/C(=S)Nc3c(C)cccc3C)nc(C)c2c1	Autophagy HCS active (no result: Insulin prom inh)
O=C(CSc1nnc(-c2cccnc2)n1CCc1ccccc1)N1CCCCC1	Autophagy HCS active
O=C(O)CC1(CC(=O)Nc2ccc3c(c2)C(=O)OC3)CCCCC1	none (no result: Insulin prom inh, Autophagy HCS)
Cc1nn(C)c(Sc2ccccn2)c1[N+](=O)[O-]	none (no result: Insulin prom inh, Autophagy HCS)
C1CCCCCC(NCCN2CCNCC2)CCCCC1	none (no result: Insulin prom inh, Autophagy HCS)
CCOC(=O)c1oc2nc3c(cc2c1N)COC(C)(C)C3	Autophagy HCS active (no result: Insulin prom inh, Ins promoter up)
COc1cc(/C=N\Nc2ccc([N+](=O)[O-])cc2)ccc1OCC(=O)Nc1ccc(C)c(C)c1	Autophagy HCS active (no result: Ins promoter up)
O=C(O)c1ccccc1-n1c(-c2ccccc2)cc2c1CCCC2=O	none (no result: Insulin prom inh)
O=C1/C(=N\S(=O)(=O)c2cccs2)C([n+]2ccc(CCCc3ccccc3)cc2)=C([O-])c2ccccc21	none (no result: Insulin prom inh, Autophagy HCS)
O=C(NNC(=O)c1ccc2nonc2c1)Nc1ccc(Cl)cc1	none (no result: Insulin prom inh, Autophagy HCS)
COC(=O)c1[nH]c2c(c1C)C(=O)CC(c1ccccc1)C2 (stereo not drawn)	Autophagy HCS active
COc1ccc(C(=O)OCC(=O)Nc2ccc([N+](=O)[O-])cc2OC)c(O)c1	Autophagy HCS active (no result: Insulin prom inh)
Cc1cc(C(=O)NNC(=O)NC(C)C)no1	none (no result: Insulin prom inh, Autophagy HCS, Ins promoter up)
CCN(CC)CCOC(=O)c1ccc(NC(=O)/C=C/c2cccs2)cc1	none
COc1ccccc1-n1c(SCC(=O)Nc2ccc(F)cc2)nc2c(c1=O)SCC2	none
CCOC(=O)c1[nH]c(C)c(C(=O)N2CCN(c3ccccc3)CC2)c1C	none (no result: Insulin prom inh)
COc1ccc(-n2nnnc2S(=O)(=O)Cc2ccc(C(=O)O)cc2)cc1	none (no result: Ins promoter up)
CCc1ccc2c(c1)cc(CN(C(=S)Nc1ccccc1C)C1CC1)c1nnnn12	none (no result: Insulin prom inh, Dynein cargo inh)
COc1cc(Cl)ccc1NC(=O)COc1ccccc1C(=O)N1CCN(c2ccc(O)cc2)CC1	Insulin prom inh 79 (no result: Ins promoter up)
CC(=O)Nc1ccc(NC(=O)CSc2nnc(-c3ccco3)o2)cc1	Autophagy HCS active
CC(=O)Nc1ccc(OC(=O)c2ccc(Br)c([N+](=O)[O-])c2)cc1	none (no result: Insulin prom inh)
O=C(NCc1nc(-c2ccc(C(F)(F)F)cc2)no1)Nc1cc(Cl)cc(Cl)c1	none (no result: Insulin prom inh, Autophagy HCS)
CCCCCC(=O)N/N=C(\C)c1ccc(Cl)cc1	Insulin prom inh 100
CC12CC(c3ccccc3O1)C(C(=O)N1CCOCC1)C(=O)N2 (stereo not drawn)	Insulin prom inh 71
CC(C)c1ccc(NC(=O)NC2CCN(CC(=O)Nc3cccc4ccccc34)CC2)cc1	Autophagy HCS active
Cc1ccc(-c2ccc(/C=C(\C#N)C(=O)Nc3cc(C)nn3-c3ccccc3)o2)cc1	Autophagy HCS active (no result: Insulin prom inh, Ins promoter up)
O=C(NCc1ccccc1)N[C@@H](Cc1c[nH]c2ccccc12)C(=O)O	Insulin prom inh 75
COc1ccc(C2(O)CCN(Cc3nnnn3Cc3ccc(C)cc3)CC2)cc1	Autophagy HCS active
O=C(Nc1cccc(S(=O)(=O)N2CCCCC2)c1)c1c2c(nc3ccccc13)CCN(Cc1ccccc1)C2	Autophagy HCS active (no result: Ins promoter up)
O=C(C1COc2ccccc2O1)N1CCOCC1 (stereo not drawn)	none
Cc1nc2ccccc2c(C)c1C(=O)c1ccccc1	none
COc1ccc(N=c2ssnc2Cl)cc1	Dynein cargo inh -3.8 (no result: Ins promoter up)
O=C(O)c1cccc2c1C(=O)c1ccccc1-2	none (no result: Insulin prom inh, Autophagy HCS)
Cc1ccc([N+](=O)[O-])cc1NC(=O)c1ccccc1	none (no result: Insulin prom inh)
CCOc1ccccc1CNCCNC(=O)c1nonc1N	none (no result: Insulin prom inh, Autophagy HCS)
Nc1c(C(=O)NCCN2CCOCC2)c2nc3ccccc3nc2n1CCc1ccccc1F	Autophagy HCS active (no result: Insulin prom inh)
Cc1ccc(CNC(=O)C(C)C2Sc3ccccc3NC2=O)cc1 (stereo not drawn)	none (no result: Insulin prom inh, Autophagy HCS)
COc1cc(C2C(C#N)=C(N)Oc3cc(N)ccc32)cc(OC)c1OC (stereo not drawn)	Autophagy HCS active
COc1cccc(/C=N/N2CCN(C)CC2)c1	Insulin prom inh 73 (no result: Ins promoter up)
Cc1ccc(-n2c(C)cc(C)c(C#N)c2=O)cc1C	none
CCCc1nn(C)c2c(=O)[nH]c(-c3cc(S(=O)(=O)Nc4ccc(NC(C)=O)cc4)ccc3OCC)nc12	none (no result: Insulin prom inh, Autophagy HCS, Ins promoter up)
CC(CC(=O)O)Nc1ccccc1O (stereo not drawn)	none (no result: Insulin prom inh)
CCN(c1ccccc1)S(=O)(=O)c1ccc(OCC(=O)Nc2cc(C)on2)cc1	none
Cc1ccc(NC2=C/C(=N/S(=O)(=O)c3cccs3)c3ccccc3C2=O)cc1C	none
Cc1ccc(C(=O)N2CCN3C(=O)c4ccccc4C23c2ccc(Cl)cc2)cc1 (stereo not drawn)	Autophagy HCS active
Cc1cc(NC(=O)CSc2nc3c(sc4ccccc43)c(=O)n2CCCN2CCOCC2)n[nH]1	Autophagy HCS active
CCc1ccc2nc3sc(C(=O)N4CCc5ccccc54)c(N)c3cc2c1	Autophagy HCS active, Ins promoter up 4.9 (no result: Insulin prom inh)
O=C(CSc1nnc(NC(=O)Cc2ccc(F)cc2)s1)NCc1ccco1	Insulin prom inh 92
CC(=O)c1c(C)nc2ccccc2c1N	Insulin prom inh 88
CCOc1ccccc1C1C(C#N)=C(N)Oc2cc(C)n(C)c(=O)c21 (stereo not drawn)	none
Cc1cc(C)c2nc(SCC(=O)N3CC(=O)Nc4ccccc43)c(C#N)cc2c1	Autophagy HCS active (no result: Ins promoter up)
CCc1ccc2c(c1)cc(CN(C(=S)Nc1ccccc1)C1CC1)c1nnnn12	Autophagy HCS active (no result: Insulin prom inh, Dynein cargo inh)
Cc1ccc(C)c(NC(=O)Cn2nnc(-c3ccc(N4CCOCC4)cc3)n2)c1	Autophagy HCS active
O=C1/C(=N\S(=O)(=O)c2cccs2)C([n+]2cccc(Cc3ccccc3)c2)=C([O-])c2ccccc21	Ins promoter up 6.8 (no result: Insulin prom inh, Autophagy HCS)
N#Cc1ccc(-c2ccccc2)nc1SCC(=O)c1cccc(Cl)c1	Autophagy HCS active (no result: Ins promoter up)
Cc1ccc(NC(=S)NCc2ccc3c(c2)cc(C)n3C)c(C)c1	none
COc1ccc(-c2nc(/C=C3\C(C)=Nc4ccccc43)c(O)o2)cc1	Autophagy HCS active (no result: Insulin prom inh)
Cc1ccc(C)n1CCN1CCN(CC(=O)Nc2cc(C(F)(F)F)ccc2Cl)CC1	Autophagy HCS active
CC(=O)c1ccc(NC(=O)C(Cc2ccccc2)n2cccc2)cc1 (stereo not drawn)	none (no result: Insulin prom inh, Autophagy HCS)
